The target in test [1] is T1, Androgen receptor (Homo sapiens) (UniProt P10275).
T1 sequence (whole entry): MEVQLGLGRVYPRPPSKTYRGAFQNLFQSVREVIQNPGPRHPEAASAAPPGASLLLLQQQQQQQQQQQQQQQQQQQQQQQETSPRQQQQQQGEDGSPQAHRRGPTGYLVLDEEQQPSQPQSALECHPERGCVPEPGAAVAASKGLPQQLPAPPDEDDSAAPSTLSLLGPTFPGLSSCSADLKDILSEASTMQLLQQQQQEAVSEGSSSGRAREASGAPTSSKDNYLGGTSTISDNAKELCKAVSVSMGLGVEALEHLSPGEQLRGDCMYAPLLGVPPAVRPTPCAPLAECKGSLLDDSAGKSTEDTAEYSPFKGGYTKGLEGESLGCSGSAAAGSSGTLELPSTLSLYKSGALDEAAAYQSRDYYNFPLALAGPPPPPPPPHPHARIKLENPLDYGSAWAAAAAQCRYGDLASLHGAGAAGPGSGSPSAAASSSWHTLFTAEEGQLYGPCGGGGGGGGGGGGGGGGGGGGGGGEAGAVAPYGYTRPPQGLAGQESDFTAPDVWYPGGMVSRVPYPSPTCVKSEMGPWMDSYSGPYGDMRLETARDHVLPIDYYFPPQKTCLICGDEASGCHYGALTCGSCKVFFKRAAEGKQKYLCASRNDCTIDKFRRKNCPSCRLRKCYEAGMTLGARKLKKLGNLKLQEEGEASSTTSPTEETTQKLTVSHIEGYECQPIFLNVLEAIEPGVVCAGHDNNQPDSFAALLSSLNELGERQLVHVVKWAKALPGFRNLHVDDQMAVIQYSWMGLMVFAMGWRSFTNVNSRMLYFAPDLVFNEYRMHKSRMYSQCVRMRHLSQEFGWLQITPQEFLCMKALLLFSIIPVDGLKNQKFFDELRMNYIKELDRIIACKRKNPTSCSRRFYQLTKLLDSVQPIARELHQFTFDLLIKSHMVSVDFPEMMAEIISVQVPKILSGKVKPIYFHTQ
As to the kind of experiment: Antagonist activity at androgen receptor in human LNCaP cells assessed as increase in Maspin promoter activity by luciferase reporter gene assay. Type of test: functional, cell-based. The procedure, abridged:
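LNCaP cells carrying a maspin promoter-luciferase reporter were treated with compound and read by luciferase activity, in triplicate.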
Background: In a reporter assay the amount or activity of a reporter protein is the signal.

In test [2] the target is T2, Progesterone receptor (Homo sapiens) (UniProt P06401).
T2 sequence (whole entry): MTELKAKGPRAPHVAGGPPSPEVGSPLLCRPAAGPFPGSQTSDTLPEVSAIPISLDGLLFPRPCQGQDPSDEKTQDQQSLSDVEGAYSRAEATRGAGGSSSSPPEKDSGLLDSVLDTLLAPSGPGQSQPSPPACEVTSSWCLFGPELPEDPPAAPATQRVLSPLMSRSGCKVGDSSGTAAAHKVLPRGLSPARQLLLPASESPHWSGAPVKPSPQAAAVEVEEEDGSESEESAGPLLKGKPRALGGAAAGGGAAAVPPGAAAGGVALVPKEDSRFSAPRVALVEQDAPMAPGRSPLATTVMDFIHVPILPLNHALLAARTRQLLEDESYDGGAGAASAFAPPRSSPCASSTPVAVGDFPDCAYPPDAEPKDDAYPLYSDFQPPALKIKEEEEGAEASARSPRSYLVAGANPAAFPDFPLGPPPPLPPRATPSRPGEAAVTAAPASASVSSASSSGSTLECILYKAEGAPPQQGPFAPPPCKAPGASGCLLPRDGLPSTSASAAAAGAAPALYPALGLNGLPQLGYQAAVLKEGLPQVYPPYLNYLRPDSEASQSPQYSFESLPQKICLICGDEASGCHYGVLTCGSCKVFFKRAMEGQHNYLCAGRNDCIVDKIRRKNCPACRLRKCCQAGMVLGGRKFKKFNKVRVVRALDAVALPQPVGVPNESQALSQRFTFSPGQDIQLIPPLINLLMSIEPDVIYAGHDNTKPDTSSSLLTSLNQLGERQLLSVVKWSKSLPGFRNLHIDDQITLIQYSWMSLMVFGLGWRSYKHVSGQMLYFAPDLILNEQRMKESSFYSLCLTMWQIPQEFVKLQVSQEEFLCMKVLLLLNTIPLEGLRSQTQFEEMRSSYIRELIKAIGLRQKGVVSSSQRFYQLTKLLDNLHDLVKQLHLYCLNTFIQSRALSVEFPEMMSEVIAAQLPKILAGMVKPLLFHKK
As to the kind of experiment: Antagonist activity at progesterone receptor in human PC3 cells assessed as reduction in R5020-inducedreceptor transactivation at 1 uM by luciferase reporter gene assay. Type of test: functional, cell-based. As to conditions: PC-3. The procedure, abridged:
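PC-3 cells lack detectable PR, so they were cotransfected with a PR expression plasmid and the MMTV-luc reporter. Compound tested at 1 μM, alone or against transactivation induced by 10 nM R5020. Read-out was luciferase reporter activity.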

For test [3], the target named is T1, Androgen receptor (Homo sapiens). As to the kind of experiment: Antagonist activity at androgen receptor in human LNCaP cells assessed as increase in Maspin protein expression at 1 to 5 uM incubated for 24 hrs by Western blotting.
Test [4] shares this target. As to the kind of experiment: Antagonist activity at androgen receptor in human LNCaP cells assessed as increase in Maspin protein expression at 1 or 2.5 uM incubated for 24 hrs in presence of DHT by Western blot.

Activity calls are given as the source filed them. The calls are words filed in the database; no cut-off is given here.

As to `Cc1coc2c1C(=O)C(=O)c1c-2ccc2c1CCCC2(C)C` [TANSHINONE IIA], the Activity result in test [1] is “Dose-dependent effect”. The result in test [2] was inactive. In addition, the outcome in test [3] and in test [4] was Active.
